Measurements as given in ChEMBL document CHEMBL1130193, “Synthesis, cardiotonic activity, and structure-activity relationships of 17 beta-guanylhydrazone derivatives of 5 beta-androstane-3 beta, 14 beta-diol acting on the Na+,K(+)-ATPase receptor” (J Med Chem, 1997).

Legend:
[1] = species on record: Cavia porcellus; assay: In vitro inotropic activity was determined by the affects of contractile force on guinea pig left atrium; Maximal increase in force of contraction; assay type: functional; conditions: Cardiac atrium
Procedure, shortened: (§1)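 Isolated atrium preparations in solution bubbled with 95% O2/5% CO2, driven by platinum electrodes with square-wave pulses at 1 Hz (1 ms, twice threshold voltage). After 60 min equilibration, cumulative concentrations were added, each kept until maximal response or arrhythmias appeared.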

[2] = species on record: Cavia porcellus; assay: (§2) In vitro inotropic activity was determined by the affects of contractile force on guinea pig left atrium.; assay type: functional, organism-based; conditions: Cardiac atrium; procedure, shortened: as §1
[3] = % of preparations of arrhythmogenic activity was determined by the onset of the first series of ectopic beats; assay type: functional, Heart; design: concentration or dose not given beside the values; procedure, shortened: as §1
[4] = molecular target: Sodium/potassium-transporting ATPase subunit alpha-1 (Canis lupus familiaris, UniProt P50997); assay: Inhibition of Na+/K+ ATPase from dog kidney
[5] = Arrhythmogenic activity was determined by the onset of the first series of ectopic beats; assay type: functional, Heart; procedure, shortened: as §1
[6] = species on record: Cavia porcellus; assay: In vitro inotropic activity was determined by the affects of contractile force on guinea pig left atrium; assay type: functional, Cardiac atrium; procedure, shortened: as §1
[7] = species on record: Cavia porcellus; assay: as §2; assay type: functional, Cardiac atrium; procedure, shortened: as §1

Row | SMILES | Emax [1] [%] | EC50 [2] [µM] | Activity [3] [%] | IC50 [4] [µM] | Activity [5] [µM] | concentration giving Emax [6] [µM] | concentration giving Emax [7] [µM]
1 | C[C@]12CC[C@H](O)C[C@H]1CC[C@@H]1[C@@H]2CC[C@]2(C)[C@@H](/C=N/N=C(N)N)CC[C@]12O.Cl | 265 | 4 | 57 | 1.58 | 30 | 30 | –
2 | C[C@]12CC[C@H](O)C[C@H]1CC[C@@H]1[C@@H]2CC[C@]2(C)[C@@H](/C=C/C=N/NC3=NCCN3)CC[C@]12O | 136 | 9 | 50 | – | 100 | 100 | –
3 | C[C@]12CC[C@H](O)C[C@H]1CC[C@@H]1[C@@H]2CC[C@]2(C)[C@@H](/C=C/C=C/C=N/N=C(N)N)CC[C@]12O | 98 | 15 | 100 | 7.94 | 300 | 100 | –
4 | C[C@]12CC[C@H](O)C[C@H]1CC[C@@H]1[C@@H]2CC[C@]2(C)[C@@H](/C=N/NC3=NCCN3)CC[C@]12O | 129 | 17 | 0 | – | 300 | 300 | –
5 | C[C@]12CC[C@H](O)C[C@H]1CC[C@@H]1[C@@H]2CC[C@]2(C)[C@@H](/C=N/NC3=NCCCN3)CC[C@]12O | 62 | 5 | – | – | 30 | 30 | –
6 | C[C@]12CC[C@H](O)C[C@H]1CC[C@@H]1[C@@H]2CC[C@]2(C)[C@@H](/C=C/C=N/N=C(N)N)CC[C@]12O | 140 | 0.4 | 20 | 0.16 | 3 | 3 | –
7 | C[C@]12CC[C@H](O)C[C@H]1CC[C@@H]1[C@@H]2CC[C@]2(C)[C@@H](CNN=C(N)N)CC[C@]12O.Cl | 166 | 8 | 0 | 2 | 100 | 30 | –
8 | C[C@]12CC[C@H](O)C[C@H]1CC[C@@H]1[C@@H]2CC[C@]2(C)[C@@H](/C=C/C3=CC(=O)OC3)CC[C@]12O | 110 | 14 | 0 | 3.98 | 300 | – | 100
9 | C[C@]12CC[C@H](O)C[C@H]1CC[C@@H]1[C@@H]2CC[C@]2(C)[C@@H](C3=CC(=O)OC3)CC[C@]12O [DIGITOXIGENIN] | 200 | 0.6 | 60 | 0.5 | 10 | – | 3
10 | C[C@H]1O[C@@H](O[C@H]2[C@@H](O)C[C@H](O[C@H]3[C@@H](O)C[C@H](O[C@H]4CC[C@@]5(C)[C@H](CC[C@@H]6[C@@H]5C[C@@H](O)[C@]5(C)[C@@H](C7=CC(=O)OC7)CC[C@]65O)C4)O[C@@H]3C)O[C@@H]2C)C[C@H](O)[C@@H]1O [DIGOXIN] | – | 0.4 | 50 | – | 3 | 1 | –
